Results reported in ChEMBL document CHEMBL1153263, “3-Acrylamide-4-aryloxyindoles: synthesis, biological evaluation and metabolic stability of potent and selective EP3 receptor antagonists” (Bioorg Med Chem Lett, 2009).

Legend:
[1] = target: T1, Prostaglandin E2 receptor EP3 subtype (Homo sapiens, UniProt P43115); assay: Displacement of [3H]PGE2 from human EP3 receptor at 20 uM in presence of 10% human serum
T1 sequence (P43115 whole entry): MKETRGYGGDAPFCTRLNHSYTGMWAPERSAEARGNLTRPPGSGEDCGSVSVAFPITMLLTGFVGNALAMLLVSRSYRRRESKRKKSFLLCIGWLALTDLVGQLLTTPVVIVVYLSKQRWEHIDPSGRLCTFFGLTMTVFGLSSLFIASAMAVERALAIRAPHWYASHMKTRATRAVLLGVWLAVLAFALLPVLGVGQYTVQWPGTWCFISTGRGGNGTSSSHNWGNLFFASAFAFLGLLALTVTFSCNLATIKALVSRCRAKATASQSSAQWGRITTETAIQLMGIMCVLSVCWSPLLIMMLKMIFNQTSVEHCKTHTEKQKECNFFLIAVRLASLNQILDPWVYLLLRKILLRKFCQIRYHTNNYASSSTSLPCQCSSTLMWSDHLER

[2] = target: Prostaglandin E2 receptor EP2 subtype (Homo sapiens, UniProt P43116); assay: Displacement of radioligand from EP2 receptor
[3] = target: T2, Prostaglandin E2 receptor EP3 subtype (Homo sapiens) (UniProt P43115); assay: Ratio IC50 for human EP3 receptor in presence of human serum to IC50 for human EP3 in absence of human serum
T2 sequence (whole entry): T1 sequence (P43115 whole entry)

[4] = target: Prostaglandin F2-alpha receptor (Homo sapiens, UniProt P43088); assay: Displacement of radioligand from FP receptor
[5] = target: T1, Prostaglandin E2 receptor EP3 subtype; assay: Displacement of [3H]PGE2 from human EP3 receptor at 20 uM in presence of normal buffer
[6] = target: T3, Prostaglandin E2 receptor EP1 subtype (Homo sapiens, UniProt P34995); assay: Displacement of radioligand from EP1 receptor
T3 sequence (P34995 whole entry): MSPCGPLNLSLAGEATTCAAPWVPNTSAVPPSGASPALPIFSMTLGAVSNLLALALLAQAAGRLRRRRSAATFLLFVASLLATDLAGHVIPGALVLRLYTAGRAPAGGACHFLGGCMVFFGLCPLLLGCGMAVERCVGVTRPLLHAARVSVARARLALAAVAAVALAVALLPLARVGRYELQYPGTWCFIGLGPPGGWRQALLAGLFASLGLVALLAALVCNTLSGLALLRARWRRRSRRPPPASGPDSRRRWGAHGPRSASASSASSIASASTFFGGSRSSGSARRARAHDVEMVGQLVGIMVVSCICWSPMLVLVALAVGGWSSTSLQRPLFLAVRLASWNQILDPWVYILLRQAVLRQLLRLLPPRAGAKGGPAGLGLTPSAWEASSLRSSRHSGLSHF

[7] = target: Prostaglandin E2 receptor EP4 subtype (Homo sapiens, UniProt P35408); assay: Displacement of radioligand from EP4 receptor
[8] = Metabolic stability in human liver microsome assessed as compound remaining at 5 uM after 30 mins; type: ADME; settings: liver microsomes, read-out: Stability
How it was run: (§1)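 Liver microsomes at 0.8 mg/mL protein incubated with compound at 5 µM. Percent parent remaining after 30 min measured by LC–MS/MS.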

[9] = Metabolic stability in rat liver microsome assessed as compound remaining at 5 uM after 30 mins; type: ADME; settings: liver microsomes, read-out: Stability; how it was run: as §1

Sequence of Prostaglandin F2-alpha receptor (P43088 whole entry): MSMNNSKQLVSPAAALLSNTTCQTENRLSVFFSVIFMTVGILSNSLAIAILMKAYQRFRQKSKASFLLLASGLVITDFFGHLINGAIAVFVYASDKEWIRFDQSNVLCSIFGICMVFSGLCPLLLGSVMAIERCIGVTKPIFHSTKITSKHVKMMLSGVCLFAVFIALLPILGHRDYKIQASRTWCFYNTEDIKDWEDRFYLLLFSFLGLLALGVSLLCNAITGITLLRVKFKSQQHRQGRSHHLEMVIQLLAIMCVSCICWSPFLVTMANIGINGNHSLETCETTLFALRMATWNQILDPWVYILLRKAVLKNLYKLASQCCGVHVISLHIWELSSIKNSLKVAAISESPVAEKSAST
Sequence of Prostaglandin E2 receptor EP2 subtype (P43116 whole entry): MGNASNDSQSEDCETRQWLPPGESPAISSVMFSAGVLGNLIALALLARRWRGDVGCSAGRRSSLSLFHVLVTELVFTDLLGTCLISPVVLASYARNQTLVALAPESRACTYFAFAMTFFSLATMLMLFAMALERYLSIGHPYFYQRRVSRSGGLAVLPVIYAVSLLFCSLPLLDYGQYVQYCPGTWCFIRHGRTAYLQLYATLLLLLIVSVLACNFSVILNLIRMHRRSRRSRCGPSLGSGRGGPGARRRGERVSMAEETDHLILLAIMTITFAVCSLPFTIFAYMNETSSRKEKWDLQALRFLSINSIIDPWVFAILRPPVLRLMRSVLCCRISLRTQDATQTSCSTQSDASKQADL
Sequence of Prostaglandin E2 receptor EP4 subtype (P35408 whole entry): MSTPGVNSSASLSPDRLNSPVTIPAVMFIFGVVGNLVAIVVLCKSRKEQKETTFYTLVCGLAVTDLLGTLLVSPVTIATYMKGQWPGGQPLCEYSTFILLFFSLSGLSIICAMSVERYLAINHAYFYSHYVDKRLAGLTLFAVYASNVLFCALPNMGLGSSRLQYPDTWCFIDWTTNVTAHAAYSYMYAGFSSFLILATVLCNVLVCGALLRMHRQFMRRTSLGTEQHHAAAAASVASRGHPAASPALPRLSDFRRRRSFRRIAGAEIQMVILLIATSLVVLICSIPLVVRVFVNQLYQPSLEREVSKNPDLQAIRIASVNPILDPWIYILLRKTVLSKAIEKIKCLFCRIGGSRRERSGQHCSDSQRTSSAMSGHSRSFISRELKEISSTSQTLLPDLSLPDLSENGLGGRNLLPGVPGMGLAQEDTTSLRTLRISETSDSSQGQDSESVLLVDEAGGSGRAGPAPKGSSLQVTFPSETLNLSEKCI

Structure (SMILES) | IC50 [1] [nM] | IC50 [2] [nM] | Ratio IC50 [3] | IC50 [4] [nM] | IC50 [5] [nM] | IC50 [6] [nM] | IC50 [7] [nM] | remaining at 0.5 h, 5 µM [8] [%] | remaining at 0.5 h, 5 µM [9] [%]
Cn1cc(/C=C/C(=O)NS(=O)(=O)c2cc(F)c(F)cc2F)c2c(Oc3ccc(Cl)c(F)c3)cccc21 | 53.9 | 10000 | 8 | 2230 | 6.7 | 1370 | 10000 |  | 
Cn1cc(/C=C/C(=O)NS(=O)(=O)c2ccc(F)c(F)c2)c2c(Oc3ccc(Cl)c(F)c3)cccc21 | 612 |  | 26.3 |  | 23.4 |  |  |  | 
Cn1cc(/C=C/C(=O)NS(=O)(=O)c2cccc(F)c2)c2c(Oc3ccc4ccccc4c3)cccc21 | 116 |  | 6.6 |  | 17.5 |  |  |  | 
Cn1cc(/C=C/C(=O)NS(=O)(=O)c2ccc(Cl)cc2Cl)c2c(Oc3ccc4ccccc4c3)cccc21 | 1540 |  | 28.5 |  | 54.1 |  |  |  | 
Cn1cc(/C=C/C(=O)NS(=O)(=O)c2ccc(F)c(F)c2)c2c(Oc3ccc(Cl)c(Cl)c3)cccc21 | 50.8 | 4200 | 4.1 | 2400 | 12.4 | > 10000 | 20400 | 58.8 | 14.9
Cn1cc(/C=C/C(=O)NS(=O)(=O)c2cc(F)c(F)cc2F)c2c(Oc3ccc(F)cc3Cl)cccc21 | 316 |  | 17.5 |  | 18.1 |  |  |  | 
Cn1cc(/C=C/C(=O)NS(=O)(=O)c2ccccc2Cl)c2c(Oc3ccc4ccccc4c3)cccc21 | 1680 |  | 91.3 |  | 18.4 |  |  |  | 
Cn1cc(/C=C/C(=O)NS(=O)(=O)c2cc(F)c(F)cc2F)c2c(Oc3ccc(F)cc3F)cccc21 |  |  |  |  | 84.8 |  |  |  | 
Cn1cc(/C=C/C(=O)NS(=O)(=O)c2cc(F)cc(F)c2)c2c(Oc3ccc4ccccc4c3)cccc21 | 157 |  | 3.5 |  | 44.9 |  |  |  | 
Cn1cc(/C=C/C(=O)NS(=O)(=O)c2ccc(F)c(F)c2)c2c(Oc3ccc(F)cc3F)cccc21 |  |  |  |  | 18.5 |  |  |  | 
Cn1cc(/C=C/C(=O)NS(=O)(=O)c2ccc(F)c(F)c2)c2c(Oc3ccc(F)cc3Cl)cccc21 | 146 |  | 10.5 |  | 13.8 |  |  |  | 
Cn1cc(/C=C/C(=O)NS(=O)(=O)c2cc(F)c(F)cc2F)c2c(Oc3ccc4ncccc4c3)cccc21 | 168 |  | 19.8 |  | 8.5 |  |  |  | 
Cn1cc(/C=C/C(=O)NS(=O)(=O)c2ccccc2F)c2c(Oc3ccc4ccccc4c3)cccc21 | 646 |  | 54.3 |  | 11.9 |  |  |  | 
Cn1cc(/C=C/C(=O)NS(=O)(=O)c2cc(F)ccc2F)c2c(Oc3ccc4ccccc4c3)cccc21 | 157 |  | 24.3 |  | 6.5 |  |  |  | 
Cn1cc(/C=C/C(=O)NS(=O)(=O)c2c(F)cccc2F)c2c(Oc3ccc4ccccc4c3)cccc21 | 710 |  | 121 |  | 5.9 |  |  |  | 
Cn1cc(/C=C/C(=O)NS(=O)(=O)c2cc(F)c(F)cc2F)c2c(Oc3ccc(F)c(Cl)c3)cccc21 | 61.1 | > 10000 | 6.3 | 3160 | 9.7 | > 10000 | > 10000 |  | 
Cn1cc(/C=C/C(=O)NS(=O)(=O)c2ccc(Cl)c(Cl)c2)c2c(Oc3ccc4ccccc4c3)cccc21 | 92.9 |  | 7.8 |  | 11.8 |  |  |  | 
COc1ccc(S(=O)(=O)NC(=O)/C=C/c2cn(C)c3cccc(Oc4ccc5ccccc5c4)c23)cc1 |  |  |  |  | 101 |  |  |  | 
Cn1cc(/C=C/C(=O)NS(=O)(=O)c2ccc(Cl)cc2)c2c(Oc3ccc4ccccc4c3)cccc21 | 1100 |  | 50.2 |  | 21.9 |  |  |  | 
Cn1cc(/C=C/C(=O)NS(=O)(=O)c2cc(F)c(F)cc2F)c2c(Oc3cnc4ccccc4n3)cccc21 | 128 |  | 17.7 |  | 7.2 |  |  |  | 
Cn1cc(/C=C/C(=O)NS(=O)(=O)c2cc(Cl)cc(Cl)c2)c2c(Oc3ccc4ccccc4c3)cccc21 | 321 |  | 37 |  | 8.7 |  |  |  | 
Cn1cc(/C=C/C(=O)NS(=O)(=O)c2ccc(F)c(F)c2)c2c(Oc3ccc(Cl)cc3)cccc21 | 776 |  | 28.4 |  | 27.3 |  |  |  | 
Cn1cc(/C=C/C(=O)NS(=O)(=O)c2ccc(F)cc2)c2c(Oc3ccc4ccccc4c3)cccc21 | 182 |  | 19.4 |  | 9.4 |  |  |  | 
Cn1cc(/C=C/C(=O)NS(=O)(=O)c2ccc(F)c(F)c2)c2c(Oc3cnc4ccccc4n3)cccc21 | 217 |  | 35.3 |  | 6.1 |  |  |  | 

Stronger by IC50 [5], values ahead:

IC50 [1] [nM] | IC50 [2] [nM] | Ratio IC50 [3] | IC50 [4] [nM] | IC50 [5] [nM] | IC50 [6] [nM] | IC50 [7] [nM] | remaining at 0.5 h, 5 µM [8] [%] | remaining at 0.5 h, 5 µM [9] [%] | Structure (SMILES)
16.7 | 9300 | 5.2 | 3570 | 3.2 |  | > 10000 | 74.7 | 39.1 | Cn1cc(/C=C/C(=O)NS(=O)(=O)c2cc(F)c(F)cc2F)c2c(Oc3ccc(Cl)cc3Cl)cccc21
196 |  | 41.9 |  | 4.7 |  |  |  |  | Cn1cc(/C=C/C(=O)NS(=O)(=O)c2ccc(F)c(F)c2)c2c(Oc3ccc(F)c(F)c3)cccc21
 |  |  |  | 5.1 |  |  |  |  | Cn1cc(/C=C/C(=O)NS(=O)(=O)c2c(F)c(F)c(F)c(F)c2F)c2c(Oc3ccc4ccccc4c3)cccc21
45.2 | 7680 | 17.1 | 4640 | 2.6 | 5320 | 13000 |  |  | Cn1cc(/C=C/C(=O)NS(=O)(=O)c2cc(F)c(F)cc2F)c2c(Oc3ccc(Cl)c(Cl)c3)cccc21
156 |  | 35.6 |  | 4.4 |  |  |  |  | Cn1cc(/C=C/C(=O)NS(=O)(=O)c2cc(F)c(F)cc2F)c2c(Oc3ccc(Cl)cc3F)cccc21
 |  |  |  | 5.1 |  |  |  |  | COc1cccc(Oc2cccc3c2c(/C=C/C(=O)NS(=O)(=O)c2cc(F)c(F)cc2F)cn3C)c1
393 |  | 132 |  | 3 |  |  |  |  | Cn1cc(/C=C/C(=O)NS(=O)(=O)c2cc(F)c(F)cc2F)c2c(Oc3ccc(Cl)cc3)cccc21
89.6 |  | 19.4 |  | 4.6 |  |  |  |  | Cn1cc(/C=C/C(=O)NS(=O)(=O)c2cc(Cl)c(Cl)s2)c2c(Oc3ccc4ccccc4c3)cccc21
115 |  | 32.7 |  | 3.5 |  |  |  |  | Cn1cc(/C=C/C(=O)NS(=O)(=O)c2ccc(F)cc2F)c2c(Oc3ccc4ccccc4c3)cccc21
209 |  | 55 |  | 3.8 |  |  |  |  | Cn1cc(/C=C/C(=O)NS(=O)(=O)c2cc(F)c(F)cc2F)c2c(Oc3ccc(F)c(F)c3)cccc21
130 |  | 68.7 |  | 1.9 |  |  |  |  | Cn1cc(/C=C/C(=O)NS(=O)(=O)c2ccc(F)c(F)c2)c2c(Oc3ccc4ncccc4c3)cccc21
 |  |  |  | 4.4 |  |  |  |  | COc1cccc(Oc2cccc3c2c(/C=C/C(=O)NS(=O)(=O)c2ccc(F)c(F)c2)cn3C)c1
